# Results as given in ChEMBL document CHEMBL1773035, “SHAFTS: a hybrid approach for 3D molecular similarity calculation. 2. Prospective case study in the discovery of diverse p90 ribosomal S6 protein kinase 2 inhibitors to suppress cell migration” (J Med Chem, 2011).
# pIC50: −log10 of the molar value. Calls of active or inactive are those of the source. The calls are words filed in the database; no cut-off is given here.
# Columns and labels:
# HCT-116 [1] = experiment: Antiproliferative activity against human HCT116 cells over expressing RSK2 at 100 uM after 48 hrs by MTT assay; type: functional; conditions: HCT-116, 48 h
# In short: (§1)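 Formazan dissolved in DMSO, absorbance read at 570 nm. Inhibition = (1 − A570 compound/A570 control)×100. Screening concentration 100 μM (control 10 μM). IC50 from curves, ≥3 independent tests, attempted when inhibition at 100 μM exceeded 40%.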
# MCF7 [2] = experiment: Antiproliferative activity against human MCF7 cells over expressing RSK2 at 100 uM after 48 hrs by MTT assay; type: functional; conditions: MCF7, 48 h; in short: as §1
# MDA-MB-231 [3] = experiment: Antiproliferative activity against human MDA-MB-231 cells over expressing RSK2 at 100 uM after 48 hrs by MTT assay; type: functional; conditions: MDA-MB-231, 48 h; in short: as §1
# [4] = biological target: T1, Ribosomal protein S6 kinase alpha-3 (Homo sapiens, UniProt P51812); experiment: Inhibition of RSK2 after 60 mins
# T1 sequence (P51812 whole entry): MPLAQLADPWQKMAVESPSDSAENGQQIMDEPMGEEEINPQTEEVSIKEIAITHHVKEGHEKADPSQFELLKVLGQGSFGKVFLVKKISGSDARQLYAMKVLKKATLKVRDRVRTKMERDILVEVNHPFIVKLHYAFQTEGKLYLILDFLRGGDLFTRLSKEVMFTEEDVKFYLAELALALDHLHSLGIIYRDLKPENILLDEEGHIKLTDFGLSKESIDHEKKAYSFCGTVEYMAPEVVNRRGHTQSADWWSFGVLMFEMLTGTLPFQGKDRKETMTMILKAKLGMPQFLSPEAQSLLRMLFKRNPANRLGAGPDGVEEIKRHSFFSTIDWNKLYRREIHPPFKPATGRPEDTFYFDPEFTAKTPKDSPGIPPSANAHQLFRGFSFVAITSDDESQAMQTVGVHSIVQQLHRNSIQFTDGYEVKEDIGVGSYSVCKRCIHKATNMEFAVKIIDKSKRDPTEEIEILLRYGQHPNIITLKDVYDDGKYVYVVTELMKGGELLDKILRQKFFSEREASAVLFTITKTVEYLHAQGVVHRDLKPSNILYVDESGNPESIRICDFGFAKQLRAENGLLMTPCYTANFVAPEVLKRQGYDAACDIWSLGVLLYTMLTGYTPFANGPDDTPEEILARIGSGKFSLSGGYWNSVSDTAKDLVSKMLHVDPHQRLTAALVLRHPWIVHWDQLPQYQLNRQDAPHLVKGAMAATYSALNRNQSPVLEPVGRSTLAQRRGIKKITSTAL
# In short: (§2)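 Recombinant RSK2 (20 ng) preincubated 20 min at room temperature with compound in HEPES pH 7.4 buffer (MgCl2, EGTA, Tween 20, BGG) with 25 μM S6 peptide; started with ATP (10 μM final), 60 min at room temperature. ADP Quest fluorescence read at ex 530/em 590 nm. IC50 from curves of ≥3 independent tests, measured when inhibition at 10 μM exceeded 30%.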
# HCT-116 [5] = experiment: Antiproliferative activity against human HCT116 cells over expressing RSK2 after 48 hrs by MTT assay; type: functional, cell-based; conditions: HCT-116, 48 h; in short: as §1
# MCF7 [6] = experiment: Antiproliferative activity against human MCF7 cells over expressing RSK2 after 48 hrs by MTT assay; type: functional, cell-based; conditions: MCF7, 48 h; in short: as §1
# MDA-MB-231 [7] = experiment: Antiproliferative activity against human MDA-MB-231 cells over expressing RSK2 after 48 hrs by MTT assay; type: functional, cell-based; conditions: MDA-MB-231, 48 h; in short: as §1
# [8] = biological target: Ribosomal protein S6 kinase beta-1 (Homo sapiens) (UniProt P23443); experiment: Inhibition of p70S6K at 10 uM
# In short: (§3)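 Serine/threonine kinase profiling by an outside contract service following manufacturer protocols, ATP at Km for each enzyme; percent inhibition at 10 μM.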
# [9] = biological target: Serine/threonine-protein kinase pim-1 (Homo sapiens) (UniProt P11309); experiment: Inhibition of PIM1 at 10 uM; in short: as §3
# [10] = biological target: T1, Ribosomal protein S6 kinase alpha-3; experiment: Inhibition of RSK2 at 10 uM; in short: as §2
# [11] = biological target: Vascular endothelial growth factor receptor 1 (Homo sapiens) (UniProt P17948); experiment: Inhibition of Flt1 at 10 uM by ELISA based method
# Chain of Vascular endothelial growth factor receptor 1 (Homo sapiens) (P17948 whole entry): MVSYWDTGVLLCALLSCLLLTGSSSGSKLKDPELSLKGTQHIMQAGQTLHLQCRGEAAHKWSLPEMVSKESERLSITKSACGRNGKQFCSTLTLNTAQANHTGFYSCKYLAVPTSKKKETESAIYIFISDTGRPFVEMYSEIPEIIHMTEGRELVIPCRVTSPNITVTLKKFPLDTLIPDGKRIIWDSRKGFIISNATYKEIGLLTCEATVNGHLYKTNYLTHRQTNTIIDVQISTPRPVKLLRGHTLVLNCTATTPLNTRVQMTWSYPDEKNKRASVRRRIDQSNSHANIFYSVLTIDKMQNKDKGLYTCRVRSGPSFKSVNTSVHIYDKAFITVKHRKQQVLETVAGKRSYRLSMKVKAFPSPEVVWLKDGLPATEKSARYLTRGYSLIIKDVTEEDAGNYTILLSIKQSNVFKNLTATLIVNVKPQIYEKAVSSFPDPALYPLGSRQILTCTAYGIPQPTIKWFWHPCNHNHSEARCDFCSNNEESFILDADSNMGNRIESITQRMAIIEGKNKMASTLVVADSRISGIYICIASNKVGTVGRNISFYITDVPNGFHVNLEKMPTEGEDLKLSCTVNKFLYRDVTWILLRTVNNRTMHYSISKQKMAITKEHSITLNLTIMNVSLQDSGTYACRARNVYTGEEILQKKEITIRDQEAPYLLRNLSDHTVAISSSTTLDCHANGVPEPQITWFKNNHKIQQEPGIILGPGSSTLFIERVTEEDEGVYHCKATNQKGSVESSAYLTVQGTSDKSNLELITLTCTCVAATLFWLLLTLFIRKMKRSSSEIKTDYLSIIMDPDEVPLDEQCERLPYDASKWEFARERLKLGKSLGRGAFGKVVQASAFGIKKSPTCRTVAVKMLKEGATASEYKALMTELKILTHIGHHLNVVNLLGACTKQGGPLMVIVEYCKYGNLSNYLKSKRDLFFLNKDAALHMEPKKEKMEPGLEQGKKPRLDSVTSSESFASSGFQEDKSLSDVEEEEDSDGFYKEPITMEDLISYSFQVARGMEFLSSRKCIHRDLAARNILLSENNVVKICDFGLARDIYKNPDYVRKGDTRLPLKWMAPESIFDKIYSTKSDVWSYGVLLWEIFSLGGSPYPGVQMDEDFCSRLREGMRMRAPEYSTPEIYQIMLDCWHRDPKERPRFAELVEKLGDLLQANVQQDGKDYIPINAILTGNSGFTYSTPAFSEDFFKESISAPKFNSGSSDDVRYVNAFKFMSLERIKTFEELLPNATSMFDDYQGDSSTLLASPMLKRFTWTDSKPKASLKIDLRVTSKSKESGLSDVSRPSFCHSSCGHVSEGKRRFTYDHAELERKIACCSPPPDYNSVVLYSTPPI
# In short: (§4)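 Tyrosine kinase profiling by ELISA-based method, ATP at Km for each enzyme; percent inhibition at 10 μM, mean of at least two independent tests.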
# [12] = biological target: Vascular endothelial growth factor receptor 2 (Homo sapiens) (UniProt P35968); experiment: Inhibition of KDR at 10 uM by ELISA based method; in short: as §4
# [13] = biological target: Mast/stem cell growth factor receptor Kit (Homo sapiens) (UniProt P10721); experiment: Inhibition of c-Kit at 10 uM by ELISA based method; in short: as §4
# [14] = biological target: Platelet-derived growth factor receptor alpha (Homo sapiens) (UniProt P16234); experiment: Inhibition of PDGFRalpha at 10 uM by ELISA based method; in short: as §4
# [15] = biological target: Platelet-derived growth factor receptor beta (Homo sapiens) (UniProt P09619); experiment: Inhibition of PDGFRbeta at 10 uM by ELISA based method; in short: as §4
# Chain of Platelet-derived growth factor receptor beta (Homo sapiens) (P09619 whole entry): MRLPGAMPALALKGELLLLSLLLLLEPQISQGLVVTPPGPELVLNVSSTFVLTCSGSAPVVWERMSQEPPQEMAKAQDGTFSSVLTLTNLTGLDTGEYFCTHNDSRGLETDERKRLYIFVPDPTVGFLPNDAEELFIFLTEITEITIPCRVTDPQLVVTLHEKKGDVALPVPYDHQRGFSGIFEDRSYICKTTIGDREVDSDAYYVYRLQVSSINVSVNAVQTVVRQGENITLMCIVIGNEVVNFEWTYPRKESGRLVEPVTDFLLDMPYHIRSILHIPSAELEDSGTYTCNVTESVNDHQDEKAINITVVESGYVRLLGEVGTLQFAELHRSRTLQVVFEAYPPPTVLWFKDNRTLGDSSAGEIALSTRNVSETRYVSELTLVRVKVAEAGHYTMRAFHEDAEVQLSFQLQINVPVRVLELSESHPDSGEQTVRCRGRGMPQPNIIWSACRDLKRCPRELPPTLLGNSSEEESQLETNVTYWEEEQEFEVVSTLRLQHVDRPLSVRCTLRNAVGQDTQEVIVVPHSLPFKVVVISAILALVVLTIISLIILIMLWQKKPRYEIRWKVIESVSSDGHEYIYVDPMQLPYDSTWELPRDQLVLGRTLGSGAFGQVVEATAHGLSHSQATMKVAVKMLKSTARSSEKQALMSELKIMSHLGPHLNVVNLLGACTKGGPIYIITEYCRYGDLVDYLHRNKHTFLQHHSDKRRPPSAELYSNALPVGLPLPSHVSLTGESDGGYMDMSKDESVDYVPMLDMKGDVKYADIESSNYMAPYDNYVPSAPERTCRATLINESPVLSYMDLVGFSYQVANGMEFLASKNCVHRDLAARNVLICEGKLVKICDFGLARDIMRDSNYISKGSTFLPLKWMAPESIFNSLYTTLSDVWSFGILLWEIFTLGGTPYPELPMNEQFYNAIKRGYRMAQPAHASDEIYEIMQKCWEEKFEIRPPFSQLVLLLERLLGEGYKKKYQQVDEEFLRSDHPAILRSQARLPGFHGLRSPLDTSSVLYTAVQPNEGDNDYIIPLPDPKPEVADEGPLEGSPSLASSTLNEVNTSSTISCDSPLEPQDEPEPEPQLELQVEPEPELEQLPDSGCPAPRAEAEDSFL
# [16] = biological target: Proto-oncogene tyrosine-protein kinase receptor Ret (Homo sapiens) (UniProt P07949); experiment: Inhibition of RET at 10 uM by ELISA based method; in short: as §4
# [17] = biological target: Epidermal growth factor receptor (Homo sapiens) (UniProt P00533); experiment: Inhibition of EGFR at 10 uM by ELISA based method; in short: as §4
# [18] = biological target: Proto-oncogene tyrosine-protein kinase Src (Homo sapiens) (UniProt P12931); experiment: Inhibition of c-Src at 10 uM by ELISA based method; in short: as §4
# [19] = biological target: Tyrosine-protein kinase ABL1 (Homo sapiens) (UniProt P00519); experiment: Inhibition of ABL at 10 uM by ELISA based method; in short: as §4
# [20] = biological target: Ephrin type-A receptor 2 (Homo sapiens) (UniProt P29317); experiment: Inhibition of EPHA2 at 10 uM by ELISA based method; in short: as §4
# Chain of Ephrin type-A receptor 2 (Homo sapiens) (P29317 whole entry): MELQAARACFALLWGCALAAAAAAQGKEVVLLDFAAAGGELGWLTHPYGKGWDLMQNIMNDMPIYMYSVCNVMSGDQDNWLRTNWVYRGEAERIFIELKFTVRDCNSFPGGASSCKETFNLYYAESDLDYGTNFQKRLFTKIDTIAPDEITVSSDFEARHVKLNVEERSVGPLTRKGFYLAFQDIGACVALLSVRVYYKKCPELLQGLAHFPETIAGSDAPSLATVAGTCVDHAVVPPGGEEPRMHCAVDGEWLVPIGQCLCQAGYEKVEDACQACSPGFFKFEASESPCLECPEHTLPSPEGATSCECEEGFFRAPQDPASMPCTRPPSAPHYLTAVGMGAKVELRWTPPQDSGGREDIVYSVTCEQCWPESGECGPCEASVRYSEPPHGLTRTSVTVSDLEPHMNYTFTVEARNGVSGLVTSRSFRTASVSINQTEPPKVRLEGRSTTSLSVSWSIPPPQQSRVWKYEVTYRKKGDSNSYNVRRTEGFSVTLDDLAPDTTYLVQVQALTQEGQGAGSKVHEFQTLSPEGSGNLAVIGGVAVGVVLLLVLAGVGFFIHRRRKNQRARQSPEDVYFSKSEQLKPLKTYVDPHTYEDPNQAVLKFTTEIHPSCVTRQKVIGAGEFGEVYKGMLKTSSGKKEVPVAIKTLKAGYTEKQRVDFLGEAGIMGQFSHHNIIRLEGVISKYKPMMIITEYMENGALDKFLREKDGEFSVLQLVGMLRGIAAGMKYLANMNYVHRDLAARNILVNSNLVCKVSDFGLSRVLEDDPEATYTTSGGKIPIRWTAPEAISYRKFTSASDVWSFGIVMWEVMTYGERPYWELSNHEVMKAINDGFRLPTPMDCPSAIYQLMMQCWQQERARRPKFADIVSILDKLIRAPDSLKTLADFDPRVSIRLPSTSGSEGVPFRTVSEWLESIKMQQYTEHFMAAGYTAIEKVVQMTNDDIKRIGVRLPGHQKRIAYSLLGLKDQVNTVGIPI
# [21] = biological target: Fibroblast growth factor receptor 1 (Homo sapiens) (UniProt P11362); experiment: Inhibition of FGFR1 at 10 uM by ELISA based method; in short: as §4
# Chain of Fibroblast growth factor receptor 1 (Homo sapiens) (P11362 22-822 limits assumed): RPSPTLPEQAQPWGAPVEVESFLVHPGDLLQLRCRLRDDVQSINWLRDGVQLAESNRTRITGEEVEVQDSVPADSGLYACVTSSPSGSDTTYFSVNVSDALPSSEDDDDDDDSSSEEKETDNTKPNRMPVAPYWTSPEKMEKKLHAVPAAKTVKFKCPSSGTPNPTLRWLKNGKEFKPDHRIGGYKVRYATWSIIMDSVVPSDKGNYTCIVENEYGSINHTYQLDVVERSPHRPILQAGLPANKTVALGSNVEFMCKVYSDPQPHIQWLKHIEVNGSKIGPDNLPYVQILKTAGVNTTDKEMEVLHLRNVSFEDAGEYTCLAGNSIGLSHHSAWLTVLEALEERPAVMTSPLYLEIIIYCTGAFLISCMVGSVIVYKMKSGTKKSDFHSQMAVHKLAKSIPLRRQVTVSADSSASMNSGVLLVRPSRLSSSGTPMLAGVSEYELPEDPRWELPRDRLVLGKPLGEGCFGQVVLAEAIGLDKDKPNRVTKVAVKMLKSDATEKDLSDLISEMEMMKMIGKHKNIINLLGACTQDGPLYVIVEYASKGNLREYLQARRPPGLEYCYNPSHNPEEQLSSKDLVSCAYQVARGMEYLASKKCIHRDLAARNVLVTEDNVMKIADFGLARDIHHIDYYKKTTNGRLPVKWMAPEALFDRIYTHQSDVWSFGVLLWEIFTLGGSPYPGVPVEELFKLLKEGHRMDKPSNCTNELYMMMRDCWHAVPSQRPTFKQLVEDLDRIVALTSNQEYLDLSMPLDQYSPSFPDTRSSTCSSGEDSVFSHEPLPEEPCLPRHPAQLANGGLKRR
# [22] = biological target: RAC-alpha serine/threonine-protein kinase (Homo sapiens) (UniProt P31749); experiment: Inhibition of AKT1 at 10 uM; in short: as §3
# [23] = biological target: Mitogen-activated protein kinase 3 (Homo sapiens) (UniProt P27361); experiment: Inhibition of ERK1 at 10 uM; in short: as §3
# [24] = biological target: Glycogen synthase kinase-3 alpha (Homo sapiens) (UniProt P49840); experiment: Inhibition of GSK3alpha at 10 uM; in short: as §3
# [25] = biological target: Mitogen-activated protein kinase 9 (Homo sapiens) (UniProt P45984); experiment: Inhibition of JNK2 at 10 uM; in short: as §3
# [26] = biological target: Ribosomal protein S6 kinase alpha-5 (Homo sapiens) (UniProt O75582); experiment: Inhibition of MSK1 at 10 uM; in short: as §3
# [27] = biological target: Mitogen-activated protein kinase 14 (Homo sapiens) (UniProt Q16539); experiment: Inhibition of p38alpha at 10 uM; in short: as §3
# [28] = biological target: 3-phosphoinositide-dependent protein kinase 1 (Homo sapiens) (UniProt O15530); experiment: Inhibition of PDK1 at 10 uM
# [29] = biological target: Protein kinase C alpha type (Homo sapiens) (UniProt P17252); experiment: Inhibition of PKCalpha at 10 uM; in short: as §3
# MDA-MB-231 [30] = experiment: Antimigratory activity against human MDA-MB-231 cells at 5 uM after 48 hrs by wound-healing assay; type: functional, cell-based
# In short: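 MDA-MB-231 grown 24 h to confluence in six-well plates, monolayer scratched with a pipet tip, washed, then kept in serum-free DMEM with compound (0.5 and 5 μM) for 48 h; migration photographed by phase-contrast microscopy at 0 and 48 h.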
compound,measurement,setting,value
Cc1cc(N)cc2[nH]c(-c3ccccc3)nc12,inhibition at 100 µM,HCT-116 [1],32.6%
same,inhibition at 100 µM,MCF7 [2],21.3%
same,inhibition at 100 µM,MDA-MB-231 [3],45.8%
same,pIC50,[4],5.97
Cc1c(O)ccc(/N=N/c2ccc(S(=O)(=O)O)cc2)c1C,pIC50,[4],4.82
O=c1[nH]c(=O)c2ncc(-c3ccc(O)cc3)nc2[nH]1,pIC50,[4],4.84
Cc1c(N)ccc2nc(-c3ccc(N)cc3)[nH]c12,pIC50,[4],6.49
Nc1n[nH]c(N)c1/N=N/c1ccc(S(N)(=O)=O)cc1,inhibition at 100 µM,HCT-116 [1],6.98%
same,inhibition at 100 µM,MCF7 [2],32.9%
same,inhibition at 100 µM,MDA-MB-231 [3],18.5%
same,pIC50,[4],5.26
Cc1ccc2nc(-c3cc(N)cc(C)c3O)oc2c1,inhibition at 100 µM,HCT-116 [1],44.2%
same,pIC50,HCT-116 [5],< 4.00
same,inhibition at 100 µM,MCF7 [2],45.1%
same,pIC50,MCF7 [6],< 4.00
same,inhibition at 100 µM,MDA-MB-231 [3],54.7%
same,pIC50,MDA-MB-231 [7],< 4.00
same,pIC50,[4],5.86
COc1cc(/C=N/n2cnnc2)cc(I)c1O,pIC50,[4],4.79
N#Cc1nc(/N=N/c2ccccc2)[nH]c1O,inhibition at 100 µM,HCT-116 [1],4.8%
same,inhibition at 100 µM,MCF7 [2],0%
same,inhibition at 100 µM,MDA-MB-231 [3],12.1%
same,pIC50,[4],5.15
Oc1ccc(NCn2nnc3ccccc32)cc1,inhibition,[8],6.9%
same,inhibition,[9],0.7%
same,inhibition,[10],89.2%
same,inhibition at 100 µM,HCT-116 [1],91.6%
same,pIC50,HCT-116 [5],4.25
same,inhibition at 100 µM,MCF7 [2],97%
same,pIC50,MCF7 [6],4.75
same,inhibition at 100 µM,MDA-MB-231 [3],98.8%
same,pIC50,MDA-MB-231 [7],4.83
same,pIC50,[4],6.32
same,inhibition,[11],2.4%
same,inhibition,[12],16.9%
same,inhibition,[13],15.6%
same,inhibition,[14],-6.9%
same,inhibition,[15],55.2%
same,inhibition,[16],10%
same,inhibition,[17],32.4%
same,inhibition,[18],14.2%
same,inhibition,[19],8.6%
same,inhibition,[20],38.2%
same,inhibition,[21],31.3%
same,inhibition,[22],8.6%
same,inhibition,[23],2.8%
same,inhibition,[24],29.3%
same,inhibition,[25],11%
same,inhibition,[26],10.1%
same,inhibition,[27],13%
same,inhibition,[28],-5.8%
O=C1c2ccccc2C(=O)N1CNc1ccc(N2CCOCC2)cc1,inhibition at 100 µM,HCT-116 [1],13.2%
same,inhibition at 100 µM,MCF7 [2],31.2%
same,inhibition at 100 µM,MDA-MB-231 [3],6.89%
same,pIC50,[4],6.02
O=C(Nc1ccccc1O)c1cnns1,inhibition at 100 µM,HCT-116 [1],43.2%
same,pIC50,HCT-116 [5],< 4.00
same,inhibition at 100 µM,MCF7 [2],32.7%
same,inhibition at 100 µM,MDA-MB-231 [3],46.5%
same,pIC50,MDA-MB-231 [7],< 4.00
same,pIC50,[4],5.52
Nc1nc2nc(O)nc(O)c2s1,pIC50,[4],5.00
O=C1NC(=O)C(=NNc2ccc(O)cc2)C(=O)N1,inhibition at 100 µM,HCT-116 [1],49.1%
same,pIC50,HCT-116 [5],< 4.00
same,inhibition at 100 µM,MCF7 [2],85.8%
same,pIC50,MCF7 [6],4.81
same,inhibition at 100 µM,MDA-MB-231 [3],97.9%
same,pIC50,MDA-MB-231 [7],5.01
same,pIC50,[4],5.80
Cc1c(N)ccc2[nH]c(-c3ccc(N)cc3)nc12,inhibition,[8],6.2%
same,inhibition,[9],86.8%
same,inhibition,[29],-0.4%
same,inhibition,[10],95.5%
same,inhibition at 100 µM,HCT-116 [1],89.6%
same,pIC50,HCT-116 [5],4.52
same,inhibition at 100 µM,MCF7 [2],98.3%
same,pIC50,MCF7 [6],4.59
same,inhibition at 100 µM,MDA-MB-231 [3],89.2%
same,pIC50,MDA-MB-231 [7],4.79
same,Activity,MDA-MB-231 [30],Active
same,inhibition,[11],12.5%
same,inhibition,[12],21.9%
same,inhibition,[13],11.5%
same,inhibition,[14],1.4%
same,inhibition,[15],62.8%
same,inhibition,[16],0.6%
same,inhibition,[17],44.9%
same,inhibition,[18],8.2%
same,inhibition,[19],7.4%
same,inhibition,[20],24%
same,inhibition,[21],15.5%
same,inhibition,[22],-2.5%
same,inhibition,[23],-4.4%
same,inhibition,[24],3.5%
same,inhibition,[25],-1.4%
same,inhibition,[26],3.1%
same,inhibition,[27],2.7%
O=C(NNc1ccc(C(F)(F)F)cn1)c1ccccc1Cl,pIC50,[4],4.88
O=C(O)c1ccc(/N=N/c2ccc(O)c3ncccc23)cc1,inhibition at 100 µM,HCT-116 [1],28.4%
same,inhibition at 100 µM,MCF7 [2],36.7%
same,inhibition at 100 µM,MDA-MB-231 [3],22.2%
same,pIC50,[4],5.46
Clc1ccc2c(c1)SNC(c1ccccc1)=N2,inhibition at 100 µM,HCT-116 [1],6.5%
same,inhibition at 100 µM,MCF7 [2],3.6%
same,inhibition at 100 µM,MDA-MB-231 [3],0%
same,pIC50,[4],5.54
